# Only some compounds are listed: those with a hit (about 1.9% of all), similar ones and a draw of the others.
# NS3 helicase inh – HCV NS3 helicase inhibition; NS3 helicase DNA unwinding, Cy5 molecular beacon fluorescence; inhibition, % at 10.9 µM; hit rate 0.56% among 290,000;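 active = inhibition above the mean of all tested compounds plus 3 SD, set per campaign, cut at about 35% in these data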;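 also: 0% = DMSO wells and 100% = thioflavine S control wells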
#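 System: HCV NS3 helicase fragment; control set: DMSO and thioflavine S; technique: Cy5 fluorescence at 0 and 60 min, beacon hairpin quenching; reagent: beacon DNA duplex substrate plus ATP; replicates: singlicate; schedule: 1 h reaction at 25 °C, ATP-initiated; medium: MOPS buffer pH 6.5 with MgCl2, DTT, Tween20, BSA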
# GPR7 antagonist – antagonists of human GPR7 (neuropeptides B/W receptor 1) | P48145 | GPR7-expressing cells, fluorescence antagonist assay | inhibition, % at 4.4 µM | hit rate 1.1% among 290,000 | AID 1861; in the data active = inhibition above about 16%, passing the limit was not always enough;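 also: cells stimulated with the agonist NPW; 0% = agonist with vehicle and 100% = vehicle without agonist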
# Target sequence (P48145 whole entry, looked up): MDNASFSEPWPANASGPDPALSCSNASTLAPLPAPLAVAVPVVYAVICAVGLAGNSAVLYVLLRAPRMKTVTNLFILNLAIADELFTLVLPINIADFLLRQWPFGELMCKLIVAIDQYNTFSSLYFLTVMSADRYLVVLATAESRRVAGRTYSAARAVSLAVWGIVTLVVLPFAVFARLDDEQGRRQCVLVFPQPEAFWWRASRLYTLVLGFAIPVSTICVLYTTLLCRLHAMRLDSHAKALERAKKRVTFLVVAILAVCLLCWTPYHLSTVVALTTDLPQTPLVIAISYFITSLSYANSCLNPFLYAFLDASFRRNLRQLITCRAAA
# core dimer inh – blocks dimerization of HCV core protein; inhibition, % at 5 µM; TR-FRET GST/Flag-core106 dimerization, 1536-well; AID 1899; hit rate 0.33% among 300,000;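 active = inhibition above the mean of all tested compounds plus 3 SD, set per screening campaign, cut at about 45% in these data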
#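 Assay system: tagged HCV core106 pair (GST and Flag); medium: KF-containing HEPES buffer, pH 7.45, DTT, CHAPS, BSA; also added: Eu donor and XL665 acceptor anti-tag antibodies; dosing: 5 µM single dose; timing: compound-protein-antibody incubation 4 h at 22.5 °C; signal: TR-FRET 671 and 617 nm emission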
# DNA FID counter-1 – counter-screen for HCV NS3 helicase inhibitors: DNA intercalator displacement | DNA fluorescent intercalator displacement, fluorescence | inhibition, % at 7.9 µM | hit rate 0.17% among 290,000 | AID 1845;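 also: 0% = vehicle and 100% = reference compound; higher means more ethidium bromide displaced from hairpin DNA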
# pCIP destab – compounds decreasing mouse p/CIP protein stability; Q05BA5; hit rate 0.01% among 290,000; F442A p/CIP-EGFP cells, EGFP fluorescence, 16 h; decrease of EGFP signal, % at 10 µM;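 active = EGFP signal decrease of at least 30% at 10 µM or well 3 SD below plate mean, unless failing retest; inactive = the rest, including hits failing retest or dose response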
# NS3 hel confirm – HCV NS3 helicase inhibition, confirmation assay; shares compounds with NS3 helicase inh; inhibition, % at 10.9 µM; NS3 helicase DNA unwinding, Cy5 molecular beacon fluorescence; hit rate 31% among 1,600;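 active = inhibition above the mean of all tested compounds plus 3 SD, cutoff set per campaign, cut at about 36% in these data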
# DNA FID counter-2 – intercalator displacement, NS3 helicase counter-screen | shares compounds with NS3 helicase inh | DNA fluorescent intercalator displacement, fluorescence | inhibition, % at 7.9 µM | hit rate 4% among 1,600;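 also: 0% = vehicle and 100% = reference compound; higher means more displacement of ethidium bromide from the DNA hairpin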
# GPR7 antag conf – confirmation of human GPR7 antagonists. shares compounds with GPR7 antagonist. GPR7-expressing cells, calcium fluorescence antagonist mode. inhibition, % at 4.4 µM. hit rate 52% among 2,400; in the data active = inhibition above about 24%;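 also: stimulated with the GPR7 agonist NPW; 0% = agonist plus vehicle and 100% = vehicle alone without agonist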
# MCHR1 antag – MCHR1 (human) antagonism in GPR7 counter-screen. hit rate 62% among 2,400. shares compounds with GPR7 antagonist. MCHR1-expressing cells, fluorescence antagonist assay. AID 2148. inhibition, % at 4.4 µM; in the data active = inhibition above about 22%;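 also: 0% = vehicle with agonist and 100% = vehicle without agonist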
# Starred values were filed as active, the others as inactive; nt = no result shown. Rule as the data show it, unless noted: active = inhibition above about 37%; inactive = the rest.
SMILES,NS3 helicase inh,GPR7 antagonist,core dimer inh,DNA FID counter-1,pCIP destab,GPR7 antag conf,MCHR1 antag,others
COc1ccc2[nH]c(C)c(CCNCc3cc(OC)c(OC)c(OC)c3)c2c1,-6.9,8.3,-1.1,11.9,4.5,nt,nt,
O=C(Nc1cccc(Cl)c1)OC1CN2CCC1CC2 (stereo not given),-7.4,21.8*,4.2,4.4,-8.6,52.5*,58.3*,
CCCCn1c(O)c(C(=O)/C=C/c2c[nH]c3ccccc23)c(=O)[nH]c1=O,11.4,-1.5,2.6,-1.2,-15.7,nt,nt,
COc1ccc(CNCCc2c(C)[nH]c3ccc(OC(F)(F)F)cc23)c(OC)c1,-91.7,51.6*,-5.5,28.1,-26.4,63.0*,89.1*,
CCCCn1c(=O)c(C(=O)Nc2ccccc2F)c(O)c2ccccc21,-0.7,95.6*,-2.7,-4.2,5.5,-28.6,-2.5,
CC1CCC(NCC(O)c2ccccc2)CC1 (stereo not given),-3.4,-6.6,0.1,0.0,-12.8,nt,nt,
C=CCn1c(O)c(/C(C)=N/N2CCN(C)CC2)c(=O)[nH]c1=O,-11.4,-11.2,1.5,-5.1,-4.1,nt,nt,
COc1ccc(CCNCc2ccccc2F)cc1OC,-3.0,-7.7,-3.3,8.7,-0.3,nt,nt,
CC[C@H]1CN2CC[C@@]3(C(=O)Nc4ccccc43)[C@@H]2C[C@@H]1/C(=C\OC)C(=O)OC,nt,nt,-6.5,nt,nt,nt,nt,
CCNc1nc(NC(C)(C)C)nc(SC)n1,nt,nt,-0.2,nt,nt,nt,nt,
OC(CNC1CCCCCCC1)c1ccccc1 (stereo not given),5.9,21.9*,-6.2,22.6,-0.3,6.4,-4.2,
CCCCCSc1cc(O)c(C(CNC)C(C)C)cc1OC (stereo not given),-72.7,28.7*,-8.0,21.4,-12.4,42.2*,37.2*,
C[N+](C)(C)CC(=O)O,nt,nt,-8.8,nt,nt,nt,nt,
CCCCn1c(=O)c(C(=O)Nc2ccccc2N)c(O)c2ccccc21,2.7,27.0,-0.6,0.4,4.8,nt,nt,
c1ccc(-c2cc(-c3ccccc3)[n+](-c3ccccc3)c(-c3ccccc3)c2)cc1,-46.7,96.7*,-0.9,22.6,9.6,93.0*,86.6*,
COc1cc(CNCCc2c[nH]c3ccccc23)cc(OC)c1,-37.9,38.3*,-1.1,12.1,20.9,22.3,31.3*,
Cc1cccc(-n2c(/C=C/c3ccc([N+](=O)[O-])o3)nc3ccccc3c2=O)c1,61.4*,1.1,11.3,-19.8,-5.7,nt,nt,NS3 hel confirm=14.6;DNA FID counter-2=1.1
O=C(CCc1nnc2ccc(NCc3ccccc3)nn12)N1CCC2(CC1)OCCO2,7.6,-5.5,-7.0,-25.9,4.0,nt,nt,
Cc1occc1C(=O)N1CCC2(CC1)OCCO2,13.9,32.5*,1.5,-2.0,5.4,2.0,-2.6,
NNC(=O)CN1C(=O)CN=C(c2ccccc2)c2cc(Br)ccc21,53.7*,-10.7,-4.0,-33.4,-6.1,nt,nt,NS3 hel confirm=-14.4;DNA FID counter-2=-28.8
Nc1cc(C(=O)Nc2ccc(Cl)cc2)ccc1N1CC2CC(C1)c1cccc(=O)n1C2 (stereo not given),-8.7,-4.7,2.2,-51.8,6.8,nt,nt,
OC1(c2ccccc2)CCNC2CCCCC21 (stereo not given),11.2,-18.8,6.9,-0.6,-9.0,nt,nt,
O=[N+]([O-])c1ccc(N2CCCCCC2)c2nonc12,19.1,40.9*,-15.9,-111.5,-784.1,50.8*,60.5*,
OC1(c2ccc(F)cc2)CC2CCC(C1)N2Cc1nnnn1C1CCCCC1 (stereo not given),2.5,33.1*,-1.9,-24.9,-2.5,26.5*,17.2,
O=C(N/N=C/c1c(O)n(C2CCCCC2)c(=S)[nH]c1=O)c1ccccc1O,-17.0,5.3,10.2,-15.0,-34.9,nt,nt,
SMILES,NS3 helicase inh,GPR7 antagonist,core dimer inh,DNA FID counter-1,pCIP destab,GPR7 antag conf,MCHR1 antag,others
CN(C)c1ccc(-[n+]2c(-c3ccccc3)cc(-c3ccccc3)cc2-c2ccccc2)cc1,-55.9,59.1*,nt,15.0,-12.5,79.3*,77.9*,
O=C(c1ccccc1)N1CCC2(CC1)OCCO2,9.4,-9.3,0.0,-3.3,-7.8,nt,nt,
CC(C)c1ccc(-n2c(O)c(/C=N/NC(=O)c3ccccc3O)c(=O)[nH]c2=S)cc1,74.2*,-0.4,5.4,-29.8,-2.0,nt,nt,NS3 hel confirm=74.0*;DNA FID counter-2=20.7
CCOc1ccc(Cl)cc1CNCCc1ccccc1F,-12.9,33.1*,-8.5,15.7,-14.7,49.1*,37.3*,
COC(=O)C1=C(c2cc3ccccc3s2)C[C@@H]2CC[C@H]1N2C(=O)NCc1ccc(C(F)(F)F)cc1,nt,nt,11.6,nt,nt,nt,nt,
OC12CCCCC1C(c1ccccc1)NCC2 (stereo not given),2.9,23.0*,-1.2,12.4,-1.6,8.2,-1.4,

# Assay outcomes deposited in PubChem by several laboratories.
